Consider ten compounds from publication PMC8182972 (Journal of medicinal chemistry, 2011).

Series [1] can be described thus: Aqueous solubility. Format: physicochemical. To be noted: for Maximum Solubility: 1% DMSO in PBS.
Series [2] is described as follows: In vitro microsomal stability, mouse. Type of series: in vitro ADME. The conditions noted are these: 5 μM, 37 °C; for CL’int: 1 h, with NADPH; for CL’int NADPH-free: absence of NADPH.
Series [3] relates to primary cortical neurons. Briefly: Primary cortical neuron cell protection assay. Type of series: cell-based, rat. To be noted: MG132 100 nM; active = viability restored ≥ 5 SD from MG132 controls.
Series [4] has as its system PC12 cells expressing mutant G93A SOD1. Format: cell-based. The conditions noted are these: for EC50: PC12 cells expressing mutant G93A SOD1, MG132 100 nM, Calcein-AM viability.
Series [5] can be described thus: In vitro microsomal stability, human. Type of series: in vitro ADME. To be noted: 37 °C; for CLint scaled at 1 h, 5 µM: human, microsomes.
For series [6], the system named is Caco-2 monolayer cells. Briefly: Caco-2 permeability. Format: in vitro ADME. To be noted: for Ratio (B→A / A→B): Caco-2 efflux ratio.
Series [7] in a line: Metabolite profiling of 1. Format: in vitro ADME. To be noted: rat liver microsomes, 5 μM, in the presence of NADPH, LC/MS/MS. Summed up: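 Test compound and its [15N2]-labelled analog (5 μM) were incubated in duplicate with or without rat liver microsomes, in the presence and absence of NADPH. Aliquots were taken at 0, 10, 20, 40 and 60 min. Protein was precipitated with acetonitrile containing internal standard, and supernatants were analysed by LC/MS/MS for new peaks absent from no-microsome, no-compound and no-NADPH controls.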
A general note: Liver microsomes are a subcellular fraction often used to study metabolism.

In series [8] the test system is 68 in vitro enzyme and receptor assays. The experiment in a line: LeadProfilingScreen. Type of series: binding. To be noted: 10 μM, in duplicate. Summed up: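 Test compound was screened at 10 μM in duplicate against a commercial panel of 68 enzyme and receptor assays. The panel covers common adverse CNS, cardiovascular, pulmonary and […] liabilities.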
In series [9] the test system is HEK293. Briefly: Screen in other cell types: HEK293. Format: cell-based.
The test system of series [10] is SHSY-5Y. The experiment in a line: Screen in other cell types: SHSY-5Y. Format: cell-based.
A short description of series [11]: Mouse in vivo steady-state level and blood-brain barrier penetration. Further details: species or system mice. Put shortly: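 B6SJL mice received a 300 mg/kg bolus i.p. injection of test compound. Blood and brain were collected at 0, 1, 3, 6, 12 and 24 h, flash-frozen in liquid nitrogen and stored at -80 °C. Samples were quantified by mass spectrometry with ESI ionization in MRM mode.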

The test system of series [12] is HeLa. Briefly: Screen in other cell types: HeLa. Type of series: cell-based.
For series [13], the target named is CYP2C19 (Homo sapiens, UniProt P33261). The experiment in a line: CYP inhibition in human liver microsomes. Type of series: biochemical. Summed up:
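Reversible CYP inhibition was measured in human liver microsomes across CYP1A2, 2C9, 2C19, 2D6 and 3A4. Each isozyme used a single probe substrate, except CYP3A4, which used both testosterone and midazolam. IC50 values were derived from this. Work was done by a contract partner.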

A short description of series [14]: In vivo rat PK profiling. Further details: species or system Sprague-Dawley rats. To be noted: SD rats. Summed up:
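Sprague-Dawley rats received a single 1 mg/kg bolus of test compound, i.v. or orally. Plasma profiling gave AUC last, AUC/dose, T1/2, clearance, Vss, Cmax, Tmax and oral bioavailability (%F). Work was done by a contract partner.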

Series [15] relates to ALS patients. The conditions noted are these: cited from earlier work.
Setting [16] is: B6SJL, mouse, plasma, ip, 300 mg/kg.

Converted amounts (≈) assume the structure as drawn. “And” between values parts separate entries of the source, which are not always exact repeats. Identical values can stand only once. “Also recorded” adds a separate entry of the source.

Sequence of CYP2C19 (P33261 whole entry): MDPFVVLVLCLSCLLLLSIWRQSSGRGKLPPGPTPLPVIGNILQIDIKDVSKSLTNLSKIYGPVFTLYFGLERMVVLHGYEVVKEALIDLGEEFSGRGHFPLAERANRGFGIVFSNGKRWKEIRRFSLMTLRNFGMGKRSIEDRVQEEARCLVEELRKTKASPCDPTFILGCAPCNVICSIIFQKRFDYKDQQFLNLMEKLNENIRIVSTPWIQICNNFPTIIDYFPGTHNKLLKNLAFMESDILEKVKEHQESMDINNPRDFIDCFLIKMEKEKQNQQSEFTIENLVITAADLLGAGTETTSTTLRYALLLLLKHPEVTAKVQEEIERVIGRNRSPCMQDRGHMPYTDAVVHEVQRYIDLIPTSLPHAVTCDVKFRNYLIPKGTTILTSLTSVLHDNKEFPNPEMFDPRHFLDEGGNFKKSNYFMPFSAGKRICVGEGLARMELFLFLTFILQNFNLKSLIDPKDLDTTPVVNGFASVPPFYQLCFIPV

For orientation: EC50 means the concentration at which the effect is half-maximal. Consider “5-(3,5-Dichlorophenylsulfonyl)-1H-pyrazol-3(2H)-one [Compound 7]”, for which the “Maximum Solubility” value in [1] (45 min) and in series [1] (16 h) was ≥500 µM in each case. Further, the “CL’int” value in [2] came out at 15.3 mL/min/kg; in series [5] (5 μM, 1 h, with NADPH), 4.5 mL/min/kg. Also, the “activity in primary cortical neuron cell protection assay” value in series [3] is “active”. The EC50 in [4] is 1410 nM. In addition, the “CL’int NADPH-free” value in series [5] (5 μM, absence of NADPH) is reported as 1.3 mL/min/kg. In addition, the “Papp (A→B)” value in series [6] (Caco-2) is recorded as 27.0 10^−6 cm/s. For the same compound, the “Papp (B→A)” value in [6] (Caco-2) was 4.4 10^−6 cm/s. For the same compound, the “Ratio (B→A / A→B)” value in [6] is given as 0.2.

As for “5-(4-Chloro-2,5-dimethylphenylsulfinyl)-1H-pyrazol-3(2H)-one [Compound 5]”, the EC50 in series [4] was 2880 nM.

As for “5-(4-Chloro-2,5-dimethylphenylsulfonyl)-1H-pyrazol-3(2H)-one [Compound 8]”, the EC50 in series [4] is 1470 nM.

For “5-(4-Chlorophenylsulfinyl)-1H-pyrazol-3(2H)-one [Compound 4]”, in series [4], the “maximum viability in the cytotoxicity protection assay” value is ~ 35% and the EC50 was > 32000 nM.

As for “5-(4-Chlorophenylsulfonyl)-1H-pyrazol-3(2H)-one [Compound 6]”, in series [4], the EC50 was 4700 nM.

`O=c1cc(CSc2ccc(Cl)cc2)[nH][nH]1` [Compound 1]: in series [7], the microsomal metabolite identified result is on record as “sulfoxide”.

In the case of `O=c1cc(CSc2c(Cl)cccc2Cl)[nH][nH]1` [Compound 2], in [3], the “activity in primary cortical neuron cell protection assay” value is recorded as “active”.

One may read the CLint scaled as a measure of how fast metabolising enzymes remove a compound, apart from limits set by blood flow. The low end stands for greater metabolic stability, the high end for faster metabolism. For the compound `O=c1cc(COc2ccc(Cl)cc2)[nH][nH]1` [Compound 9, 5-((4-Chlorophenoxy)methyl)-1H-pyrazol-3(2H)-one], in series [2], the “CL’int” value was 24.5 mL/min/kg and the “CL’int NADPH-free” value is given as 6.1 mL/min/kg. Also, in [5] (CL’int, 1 h, with NADPH), the CLint scaled at 1 h, 5 µM was determined as 15.3 mL/min/kg.

By solubility is commonly meant the dissolved amount per volume that the medium holds. A low value points to a poorly soluble substance. Broadly, the IC50 is the concentration that inhibits the measured activity by half. A lower IC50 goes with greater potency. In [1] (PBS with 1% DMSO), `O=c1cc(COc2cc(Cl)cc(Cl)c2)[nH][nH]1` [Compound 13, 5-((3,5-Dichlorophenoxy)methyl)-1H-pyrazol-3(2H)-one] yielded a solubility at 45 min of 250 µM (≈ 64.8 µg/mL) and a solubility at 16 h of 250 µM (≈ 64.8 µg/mL). Moreover, in series [2], the “CL’int” value turned out to be 64 mL/min/kg and the “CL’int NADPH-free” value is listed as 21 mL/min/kg. The “activity in the 68 assays of LeadProfilingScreen” value in series [8] was “No significant activity; also recorded: no significant binding”. Besides, the “activity in HEK293 cells” value in [9] is given as “active”. Besides, in series [10], the “activity in SHSY-5Y cells” value is recorded as “active”. Besides, in [3], the “activity in primary cortical neuron cell protection assay” value was “active”. Besides, in series [11] (setting [16]), the concentration at 0 h worked out at 0 ng/mL; the concentration at 3 h was 88800 ng/mL and 88.8 µM; the concentration at 6 h is 90000 ng/mL and 90 µM; the concentration at 12 h was 64400 ng/mL and 64.4 µM. Moreover, the concentration at 24 h in [11] (setting [16]) is 1700 ng/mL and 1.7 µM. Moreover, the “time of plasma peak” value in series [11] (mice, i.p.) lay within 3 to 6 h. For the same compound, the “activity in HeLa cells” value in series [12] was “active”. The IC50 in series [13] is > 50000 nM. Moreover, in series [5] (CL’int NADPH-free, absence of NADPH), the intrinsic metabolic clearance (CLint scaled) at 1 h, 5 µM was 13 mL/min/kg. In addition, the AUC/Dose in series [14] (1 mg/kg i.v. single bolus) is listed as 184 ng × h/mL/dose. Also, the AUC/Dose in [14] (1 mg/kg p.o. single bolus) was 50 ng × h/mL/dose. Moreover, the “Ratio (B→A / A→B)” value in series [6] was 0.2–0.6.

With `Nc1nc2ccc(OC(F)(F)F)cc2s1` [riluzole], the “extension of patient lives” value in [15] is recorded as 2–3 months.
